Series [1] in a line: Octanol/Water partition coefficient, logP of the compound. Type of series: physicochemical.
A short description of series [2]: Solubility of the compound in water. Type of series: physicochemical. To be noted: buffer.
Series [3] has as its system Staphylococcus aureus. Put plainly: Antibacterial activity against Staphylococcus aureus assessed as growth inhibition at 32 ug/mL by whole cell growth inhibition assay relative to control. Type of series: functional. Conditions: read-out: GI. The gist of the method:
(§1)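 Primary single-concentration screen at 32 µg/mL, final DMSO ≤1%, duplicate on different plates. Mid-log cultures in cation-adjusted Mueller Hinton broth at 5×10^5 CFU/mL; 37 °C, 18 h, no shaking. OD600 read; % growth inhibition relative to media-only and untreated-bacteria controls on the same plate. Strains: E. coli ATCC 25922, A. baumannii ATCC 19606, S. aureus ATCC 43300 (MRSA).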

Series [4] has as its system Escherichia coli. Put plainly: Antibacterial activity against Escherichia coli assessed as growth inhibition at 32 ug/mL by whole cell growth inhibition assay relative to control. Type of series: functional. To be noted: read-out: GI. The gist of the method:
as §1

Series [5] has as its system Acinetobacter baumannii. Put plainly: Antibacterial activity against Acinetobacter baumannii assessed as growth inhibition at 32 ug/mL by whole cell growth inhibition assay relative to control. The class given is functional. To be noted: read-out: GI. The gist of the method: as §1
The subject of series [6] is Staphylococcus aureus. Put plainly: Antibacterial activity against methicillin resistant Staphylococcus aureus assessed as growth inhibition at 2 ug/mL by HIT assay relative to control. Type of series: functional. Conditions: read-out: GI. The gist of the method: (§2)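 A. baumannii ATCC 19606 and MRSA ATCC 43300 were grown overnight in cation-adjusted Mueller Hinton broth at 37 °C, subcultured to mid-log, and added at 5×10^5 CFU/mL to an 8-point, 2-fold dilution series (32–0.25 µg/mL; ≤0.5% DMSO). After 18 h static at 37 °C, OD600 was read. Percent inhibition was taken against media-only and untreated-bacteria wells, in duplicate. MIC was the lowest concentration giving ≥80% inhibition.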

Series [7] concerns Acinetobacter baumannii. Put plainly: Antibacterial activity against Multi drug resistant Acinetobacter baumannii assessed as growth inhibition at 16 ug/mL by HIT assay relative to control. Type of series: functional. Conditions: read-out: GI. The gist of the method:
as §2

The nature of series [8]: Cytotoxicity against human HEK293 cells assessed as cell viability at 64 ug/ml relative to control. Type of series: toxicity, cell-based. To be noted: at 64 µg/mL, read-out: Activity.
The nature of series [9]: Hemolytic activity in RBC (unknown origin) assessed as cell viability at 64 ug/ml relative to control. Type of series: toxicity, cell-based, Erythrocyte. Conditions: red blood cells (erythrocytes), at 64 µg/mL, read-out: Activity.
The test system of series [10] is Staphylococcus aureus. Put plainly: Bacteriostatic activity against Staphylococcus aureus ATCC 700698 assessed as log reduction in colony forming unit measured per ml after 24 hrs by time kill assay. Type of series: functional. The gist of the method:
(§3)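 Time-kill assay in cation-adjusted MHB. Overnight cultures (S. aureus MRSA ATCC 700698; A. baumannii ATCC 19606) diluted 1:10,000, grown 2 h at 37 °C, 220 rpm to early exponential phase. […] Aliquots taken at intervals, tenfold serially diluted, plated on MHA overnight at 37 °C for CFU counts.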

Series [11] has as its system Staphylococcus aureus. Put plainly: Bacteriostatic activity against methicillin resistant Staphylococcus aureus assessed as log reduction in colony forming unit measured after 24 hrs by time kill assay. The class given is functional. The gist of the method: (§4)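 MRSA ATCC 700698 and A. baumannii ATCC 19606 overnight cultures were diluted 1:10,000 in MHB and grown 2 h at 37 °C and 220 rpm to early exponential phase. […] At intervals, aliquots were tenfold serially diluted, plated on MHA and incubated overnight at 37 °C for CFU counts.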

In series [12] the test system is Acinetobacter baumannii. Put plainly: Bactericidal activity against multi-drug resistant Acinetobacter baumannii assessed as log reduction in colony forming unit measured after 24 hrs by time kill assay. The class given is functional. The gist of the method: as §4
Series [13] deals with Staphylococcus aureus. Put plainly: Antibacterial activity against methicillin resistant Staphylococcus aureus assessed as growth inhibition at 32 ug/mL by HIT assay relative to control. The class given is functional. To be noted: read-out: GI. The gist of the method:
as §2

For series [14], the system named is Staphylococcus aureus. Put plainly: Antibacterial activity against methicillin resistant Staphylococcus aureus assessed as growth inhibition at 16 ug/mL by HIT assay relative to control. Conditions: read-out: GI. Type of series: functional. The gist of the method: as §2
Series [15] relates to Staphylococcus aureus. Put plainly: Antibacterial activity against methicillin resistant Staphylococcus aureus assessed as growth inhibition. The class given is functional, organism-based. The gist of the method:
as §2

Series [16] relates to Acinetobacter baumannii. Put plainly: Antibacterial activity against susceptible Acinetobacter baumannii. The class given is functional.
The test system of series [17] is Acinetobacter baumannii. Put plainly: Antibacterial activity against Multi drug resistant Acinetobacter baumannii assessed as growth inhibition at 32 ug/mL by HIT assay relative to control. The class given is functional. To be noted: read-out: GI. The gist of the method: as §2
Series [18] relates to Acinetobacter baumannii. Put plainly: Bactericidal activity against Acinetobacter baumannii assessed as log reduction in bacterial count measured after 24 hrs by time kill assay. The class given is functional. The gist of the method: as §3

Active and inactive are the calls of the source. The calls are words filed in the database; no cut-off is given here.

Take `COc1cc(/C=C/C(=O)CC(=O)/C=C/c2ccc(O)c(OC)c2)ccc1O` [CURCUMIN]: in series [1], the logP (as a rule, a log measure of how a compound divides between an organic and an aqueous phase) turned out to be 3.03. The solubility result in [2] was “Soluble”.

In series [1], `CC(=O)/C(=C/c1ccc(O)cc1)C(N)=O` displayed a logP of 0.94. Also, the solubility entry in series [2] was “Soluble”.

Take `CC(=O)/C(=C/c1ccccc1[N+](=O)[O-])C(N)=O`: the logP in [1] worked out at 1.09. Also, in series [2], the solubility result was “Soluble”.

`CC(=O)/C(=C/c1ccccc1F)C(N)=O`: the results for the inhibition of growth at 32 µg/mL in series [3], in series [4] and in series [5] were 43.8%, 59.7% and 58.2%, respectively. Moreover, in series [1], the logP worked out at 1.66. In addition, the solubility result in [2] is recorded as “Soluble”.

For the compound `CC(=O)/C(=C/c1ccc2c(c1)OCO2)C(N)=O`, the logP in series [1] worked out at 1.23. Also, the solubility entry in series [2] was “Soluble”.

As for `CC(=O)/C(=C/c1cccc(F)c1)C(N)=O`, the logP in [1] is 1.49. For the same compound, the solubility entry in series [2] was “Soluble”.

Regarding `CC(=O)/C(=C/c1cccc([N+](=O)[O-])c1)C(N)=O`, the inhibition of growth at 32 µg/mL stood at 83.7% in series [3], 51.1% in [4] and 98% in series [5]. In addition, the inhibition of growth at 2 µg/mL in series [6] was determined as 99.4%. Besides, the inhibition of growth at 16 µg/mL in [7] turned out to be 98.2%. In addition, the viability at 64 ug/ml in series [8] turned out to be 93.8%; in [9], 96.4%. In addition, the Activity is on record as 2 log10CFU/ml in series [10], more than 3 log10CFU in [11] and more than 3 log10CFU in [12]. The compound further gave a logP in series [1] of 1.15. In addition, in series [2], the solubility entry is reported as “Soluble”.

Turning to `CC(=O)/C(=C/c1ccc(C(F)(F)F)cc1)C(N)=O`, the logP in series [1] amounted to 2.43. Besides, in series [2], the solubility result is given as “Soluble”.

Take `CC(=O)/C(=C/c1ccc(Cl)cc1)C(N)=O`: the inhibition of growth at 32 µg/mL in [3] was determined as 87.5%; in [4] it was 67.8%; in series [5] it was 65.4%. This compound came in with a logP in [1] of 1.88. For the same compound, the solubility entry in [2] is recorded as “Soluble”.

On to `CC(=O)/C(=C/c1ccc(C)cc1)C(N)=O`, for which the logP in series [1] was found to be 1.68. Also, in [2], the solubility entry is “Soluble”.

`O=C(/C=C/c1ccccc1)c1ccccc1` [CHALCONE] yielded a logP in [1] of 3.29. Also, in [2], the solubility entry is “Soluble”.

In series [1], `COc1cccc(/C=C(/C(C)=O)C(N)=O)c1OC` registered a lipophilicity (logP) of 1.3. For the same compound, the solubility entry in series [2] is reported as “Soluble”.

For the compound `CC(=O)/C(=C/c1ccc(Br)cc1)C(N)=O`, the inhibition of growth at 32 µg/mL amounted to 83.7% in series [3], 51.8% in series [4], 53% in series [5] and 94.2% in [13]. Further, the viability at 64 ug/ml was 94.8% in series [8] and 98.9% in [9]. For the same compound, in [10], the Activity is listed as 2 log10CFU/ml. Besides, the logP in series [1] is 1.62. Besides, the solubility result in [2] is given as “Soluble”.

For `CCc1ccc(/C=C(/C(C)=O)C(N)=O)cc1[N+](=O)[O-]`, the inhibition of growth at 32 µg/mL is 82.7% in [3], 25.5% in [4] and 27.7% in series [5]. For the same compound, in series [14], the inhibition of growth at 16 µg/mL was 99.2%. Also, the viability at 64 ug/ml in series [8] stood at 88.9%; in series [9] it was 94.5%. Moreover, the logP in series [1] was found to be 1.31. In addition, the solubility entry in series [2] is “Soluble”.

In turn, `CC(=O)/C(=C/c1cccc(C#N)c1)C(N)=O` yielded a logP in series [1] of 1.15. Moreover, in [2], the solubility entry was “Soluble”.

`CC(=O)/C(=C/c1cccc(Br)c1)C(N)=O` had a logP in series [1] of 1.73. Moreover, the solubility result in series [2] is listed as “Soluble”.

In the case of `CC(=O)/C(=C/c1ccccc1Br)C(N)=O`, the inhibition of growth at 32 µg/mL in series [3] was 93.8%; in series [4] it was 51.6%; in [5] it was 60%; in series [13], 80%. The viability at 64 ug/ml in [8] was determined as 90.2%; in series [9], 95.3%. Moreover, in [10], the Activity was 2 log10CFU/ml. In addition, in series [1], the lipophilicity (logP) was determined as 1.62. Moreover, the solubility result in series [2] is “Soluble”.

In the case of `CN[C@H](CC(C)C)C(=O)N[C@H]1C(=O)N[C@@H](CC(N)=O)C(=O)N[C@H]2C(=O)N[C@H]3C(=O)N[C@H](C(=O)N[C@H](C(=O)O)c4cc(O)cc(O)c4-c4cc3ccc4O)[C@H](O)c3ccc(c(Cl)c3)Oc3cc2cc(c3O[C@@H]2O[C@H](CO)[C@@H](O)[C@H](O)[C@H]2O[C@H]2C[C@](C)(N)[C@H](O)[C@H](C)O2)Oc2ccc(cc2Cl)[C@H]1O.Cl` [VANCOMYCIN HYDROCHLORIDE], the “growth inhibition (GI)” value in series [15] was “inactive”. The MIC (as a rule, the lowest concentration that inhibits growth of the organism) in series [16] was determined as 0.25 µg/mL.

Consider `CC(=O)/C(=C/c1ccccc1C#N)C(N)=O`, for which the inhibition of growth at 32 µg/mL in [3] was 14.4%; in [4] it was 52.1%; in [5], 70.8%; in series [17] it was 50.5%. The values for the viability at 64 ug/ml in series [8] and in [9] were 97.6% and 92.2%, respectively. For the same compound, in [18], the “log(activity)” value is more than 3. The logP in series [1] was 1.09. Besides, in series [2], the solubility entry was “Soluble”.

As for `CCc1ccc(/C=C(/C(C)=O)C(N)=O)cc1`, the logP in series [1] was found to be 1.99. Moreover, the solubility entry in series [2] is listed as “Soluble”.

With `CC(=O)/C(=C/c1ccc(OCc2ccccc2)cc1)C(N)=O`, the logP in series [1] worked out at 2.72. For the same compound, in [2], the solubility entry is “Soluble”.

Regarding `CC(=O)/C(=C/c1ccccc1Cl)C(N)=O`, the figures for the inhibition of growth at 32 µg/mL in [3], in series [4] and in series [5] were 98.1%, 66.8% and 58.8%, respectively. The logP in series [1] amounted to 1.38. The solubility entry in series [2] is “Soluble”.

As for `CC(=O)/C(=C/c1ccc([N+](=O)[O-])cc1)C(N)=O`, the inhibition of growth at 32 µg/mL amounted to 98.2% in series [3], 68.1% in series [4] and 30.5% in series [5]. Moreover, the inhibition of growth at 2 µg/mL in series [6] was found to be 98.7%. Moreover, the viability at 64 ug/ml in [8] was 90.6%; in [9], 95.1%. In addition, in series [10], the Activity amounted to 2 log10CFU/ml. Further, the logP in series [1] is 1.13. For the same compound, in [2], the solubility entry is “Soluble”.

The compound `CC(=O)/C(=C/c1ccccc1)C(N)=O` registered a lipophilicity (logP) in [1] of 1.6. Also, the solubility entry in series [2] is on record as “Soluble”.

`CC(=O)/C(=C/c1ccc(C#N)cc1)C(N)=O` came in with a logP in series [1] of 1.13. Moreover, the solubility result in series [2] is on record as “Soluble”.

Take `COc1cc(/C=C(/C(C)=O)C(N)=O)cc(OC)c1OC`: in series [1], the logP is 1.41. Further, the solubility entry in [2] is listed as “Soluble”.
